Source: ChEMBL document CHEMBL1134460, “Terminally alkylated polyamine analogues as chemotherapeutic agents” (J Med Chem, 2001)

How the values were obtained:
[1] = Half-life period in liver tissues; type: ADME, tissue-based
NCI-H157 [2] = assay: Effect of exposure of H157 non-SCLC (<10 uM) for 96-h, and accumulation of compound was determined; type: functional, Homo sapiens
NCI-H157 [3] = assay: Effect of exposure of H157 non-SCLC to compound (<10 uM) for 96-h, on natural polyamines and accumulation of the compound; Decrease; type: functional, cell-based; settings: Homo sapiens
How it was run: (§1)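 H157 non-SCLC cells were treated with 10 μM analogue. Cellular putrescine, spermidine and spermine, plus the intracellular analogue, were quantified and compared with untreated control cells.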

[4] = target: T1, Diamine acetyltransferase 1 (Homo sapiens, UniProt P21673); assay: Effect of 10 uM on spermine/spermidine-N-acetyltransferase (SSAT) induction in non-SCLC cells; type: cell-based
How it was run: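 NCI H157 non-small-cell lung tumor cells were exposed to 10 μM analogue. SSAT activity was assayed and expressed as pmol product/mg protein/min, then as fold increase over untreated control cells.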

Spermine synthase = target: T2, Spermine synthase (Homo sapiens, UniProt P52788); assay: Inhibitory activity against spermine synthase
T2 sequence (P52788 whole entry): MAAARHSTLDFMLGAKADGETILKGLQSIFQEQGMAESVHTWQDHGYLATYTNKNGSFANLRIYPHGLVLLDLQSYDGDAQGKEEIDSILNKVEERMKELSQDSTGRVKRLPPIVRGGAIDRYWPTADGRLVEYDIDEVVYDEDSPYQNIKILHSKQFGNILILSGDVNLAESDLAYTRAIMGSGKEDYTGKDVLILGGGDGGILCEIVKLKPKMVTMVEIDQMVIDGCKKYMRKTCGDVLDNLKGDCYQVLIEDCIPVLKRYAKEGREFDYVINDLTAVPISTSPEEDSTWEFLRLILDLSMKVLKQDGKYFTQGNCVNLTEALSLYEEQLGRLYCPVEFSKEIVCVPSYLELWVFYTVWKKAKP

[5] = target: T3, Ornithine decarboxylase (Homo sapiens) (UniProt P11926); assay: Inhibition of ornithine decarboxylase (ODC); set-up: concentration or dose not given beside the values; settings: concentration not given here
T3 sequence (whole entry): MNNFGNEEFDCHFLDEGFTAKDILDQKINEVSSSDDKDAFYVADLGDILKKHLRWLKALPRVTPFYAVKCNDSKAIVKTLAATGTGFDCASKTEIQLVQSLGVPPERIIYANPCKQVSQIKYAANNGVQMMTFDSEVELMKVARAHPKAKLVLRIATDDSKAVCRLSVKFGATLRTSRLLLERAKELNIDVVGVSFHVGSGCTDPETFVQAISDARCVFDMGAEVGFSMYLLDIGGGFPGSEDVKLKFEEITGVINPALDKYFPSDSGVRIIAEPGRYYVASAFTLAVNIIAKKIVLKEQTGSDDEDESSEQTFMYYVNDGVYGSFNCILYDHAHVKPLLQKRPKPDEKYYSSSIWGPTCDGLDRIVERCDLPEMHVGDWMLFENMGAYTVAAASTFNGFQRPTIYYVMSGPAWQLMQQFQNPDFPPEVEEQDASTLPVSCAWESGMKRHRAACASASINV

Trypanosoma brucei [6] = assay: In vitro growth Inhibitory activity against K243 Strain of Trypanosoma brucei.; type: functional, organism-based
How it was run: (§2)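 In vitro growth inhibition was run against T. b. brucei LAB EATRO 110 and T. b. rhodesiense KETRI 243, KETRI 243 As-10-3 and KETRI 269. […] ">100" means no appreciable inhibition up to the highest concentration tested.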

Trypanosoma brucei [7] = assay: In vitro growth Inhibitory activity against LAB 110 Strain of Trypanosoma brucei; type: functional, organism-based; how it was run: as §2
Trypanosoma brucei [8] = assay: in vivo growth inhibition of Trypanosoma brucei was determined; type: functional, organism-based
[9] = target: S-adenosylmethionine decarboxylase (Homo sapiens) (UniProt P17707); assay: Inhibition of Inhibition of human form of S-adenosyl-methionine decarboxylase enzyme (AdoMet-DC); set-up: concentration or dose not given beside the values; settings: concentration not given here
NCH82 = assay: Cytokinetic effects on H82 small-cell lung tumor line (SCLC) after 96-h treatment; type: functional, Homo sapiens
NCI-H157 [10] = assay: (§3) Effect of exposure of H157 non-SCLC to compound (<10 uM) for 96-h, on natural polyamines and accumulation of the compound; No significant change; type: functional, cell-based; settings: Homo sapiens; how it was run: as §1
NCI-H157 [11] = assay: as §3; type: functional, cell-based; settings: Homo sapiens; remark: listed apart in the source
[12] = target: T1, Diamine acetyltransferase 1; assay: Inhibitory activity of compound against SSAT extracted from superinduced H157 cells; type: cell-free
How it was run: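 SSAT came from crude extracts of superinduced H157 cells and was assayed at saturating spermidine.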

NCI-H157 [13] = assay: Activity against H157 non-SCLC cells in culture; type: functional, cell-based; settings: Homo sapiens

T1 sequence (P21673 whole entry): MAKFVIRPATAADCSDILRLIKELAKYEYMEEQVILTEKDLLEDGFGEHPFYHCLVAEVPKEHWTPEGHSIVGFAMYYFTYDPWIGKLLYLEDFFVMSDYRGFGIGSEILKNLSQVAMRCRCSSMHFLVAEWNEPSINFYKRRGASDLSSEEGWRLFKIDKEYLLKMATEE

| Structure (SMILES) | Amount (NCI-H157 [2]) | Effect on polyamine pools (NCI-H157 [3]) | Induction [4] | inhibition [5] | inhibition [9] | further results |
| --- | --- | --- | --- | --- | --- | --- |
| CCNCCCCNCCCCNCCCCNCC [DIETHYLHOMOSPERMINE] |  |  |  |  |  | half-life [1]: 15.4 days |
| CCNCCCNCCCNCCCNC1CCCCCC1 | >20 nM (mg of protein)-1 | Decrease | > 500 |  |  |  |
| CCNCCCNCCCNCCCN1CCCCCC1 |  | Decrease | > 500 |  |  |  |
| NCCCNCCCCCC(CCN)SC[C@H]1O[C@@H](n2cnc3c(N)ncnc32)[C@H](O)[C@@H]1O (stereo not given in full) |  |  |  |  |  | IC50 (Spermine synthase): 0.02 µM |
| CCNCCCNCCCNCCCNCC1CCC1 | >20 nM (mg of protein)-1 | Decrease | > 500 | > 50% |  |  |
| CCNCCCN[C@@H]1CCC[C@H](N)CC1 |  |  |  |  |  | IC50 (Trypanosoma brucei [6]): > 100 µM; IC50 (Trypanosoma brucei [7]): > 100 µM |
| C[S+](C[C@@H]1O[C@H](n2cnc3c(N)ncnc32)[C@@H](O)[C@H]1O)C1C=CC(ON)C1 (stereo not given in full) |  |  |  |  |  | IC50 (Trypanosoma brucei [8]): 0.9 µM |
| CCNCCCNCCCNCCCNCC1CCCCC1 | >20 nM (mg of protein)-1 | Decrease | < 50 | < 50% | < 50% |  |
| CCNCCCNCCCN1CCCCCC1 |  |  | < 50 |  |  | Effect (NCH82): 0; Effect on polyamine pools (NCI-H157 [10]): No significant change |
| CCNCCCN[C@H]1C=C[C@@H](N)CCC1 |  |  |  |  |  | IC50 (Trypanosoma brucei [6]): > 100 µM; IC50 (Trypanosoma brucei [7]): > 100 µM |
| CCNCCCNCCCNCCCNCC1CCC(Br)CC1 (stereo not given) | >20 nM (mg of protein)-1 | Decrease | < 50 | < 50% | < 50% |  |
| CCNCCCNCCCNCCCNCC1CCCC1 | >20 nM (mg of protein)-1 | Decrease | > 500 | > 50% | > 50% |  |
| CCNCCCCNCCCNCC | >20 nM (mg of protein)-1 | Decrease | > 50 | > 50% | < 50% |  |
| N[C@@H]1C=C[C@H](NCCCNCC2CC2)C1 |  |  |  |  |  | IC50 (Trypanosoma brucei [6]): > 100 µM; IC50 (Trypanosoma brucei [7]): > 100 µM |
| CCNCCCNCCCNCCCO | >20 nM (mg of protein)-1 | Decrease | > 500 | < 50% | < 50% | Effect (NCH82): 0 |
| CCNCCCNCCCCCCCNCCCNCC1CCCCCC1 | <20 nM (mg of protein)-1 |  | 0 | < 50% | < 50% | NC (NCI-H157 [11]): No significant change |
| C(CCCNCCCNCC1CCCCCC1)CCCNCCCNCC1CCCCCC1 |  |  | 0 |  |  | NC (NCI-H157 [11]): No significant change |
| CCNCCCNCCCNC1CCCCCC1 |  | Decrease | > 50 | < 50% |  |  |
| C#CCNCCCNCCCNCCCNCC |  | Decrease | > 500 | < 50% |  | IC50 [12]: 40 µM; IC50 (NCI-H157 [13]): 1.1 µM |
| CCNCCCNCCCNCC1CCCCCC1 | >20 nM (mg of protein)-1 | Decrease | > 500 |  |  |  |
